Data as given in ChEMBL document CHEMBL4000227, “Structure activity relationships of benzylproline-derived inhibitors of the glutamine transporter ASCT2” (Bioorg Med Chem Lett, 2017).
Calls of active or inactive are those of the source. No cut-off for these calls is given here.

Columns and labels:
Type in all cases: cell-based
[1] = target: T1, Amino acid transporter (Rattus norvegicus) (UniProt Q9Z1J7); test: Inhibition of rat ASCT2 expressed in HEK293 cells assessed as inhibition of L-alanine/Na+ exchange by measuring reduction in SCN anion inward current at 1 mM in presence of NaCl and NaSCN by whole cell patch-clamp method
T1 sequence (whole entry): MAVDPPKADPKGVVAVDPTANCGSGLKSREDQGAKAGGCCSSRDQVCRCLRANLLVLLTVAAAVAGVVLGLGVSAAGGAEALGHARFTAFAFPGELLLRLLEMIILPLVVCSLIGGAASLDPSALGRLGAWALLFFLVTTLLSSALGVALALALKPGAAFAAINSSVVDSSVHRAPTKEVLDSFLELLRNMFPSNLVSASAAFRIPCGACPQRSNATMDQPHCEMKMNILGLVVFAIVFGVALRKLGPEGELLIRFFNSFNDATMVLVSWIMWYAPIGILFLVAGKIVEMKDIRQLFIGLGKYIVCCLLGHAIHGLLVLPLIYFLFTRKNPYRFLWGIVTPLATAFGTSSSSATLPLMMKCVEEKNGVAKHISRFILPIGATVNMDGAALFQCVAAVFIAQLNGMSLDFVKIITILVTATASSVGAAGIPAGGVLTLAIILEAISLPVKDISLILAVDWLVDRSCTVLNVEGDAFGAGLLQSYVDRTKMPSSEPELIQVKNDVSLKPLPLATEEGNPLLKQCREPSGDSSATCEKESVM
Summary of the method: (§1)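 Rat ASCT2 transiently transfected into HEK293T cells (no detectable endogenous ASCT2); whole-cell recording at 0 mV with 140 mM external NaCl, 135 mM internal NaSCN, 10 mM internal alanine. Compound applied at 1 mM; current expressed relative to saturating alanine response, saturating current calculated as I/Imax = c/(c+Km). Outward current taken as inhibition of leak anion conductance.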

[2] = target: T1, Amino acid transporter (Rattus norvegicus); test: Inhibition of rat ASCT2 expressed in HEK293 cells assessed as outward current by measuring reduction in SCN anion inward current at 1 mM in presence of NaCl and NaSCN by whole cell patch-clamp method; summary of the method: as §1
Amino acid transporter = target: T2, Amino acid transporter (Rattus norvegicus, UniProt Q9Z1J7); test: Inhibition of rat ASCT2 expressed in HEK293 cells assessed as inhibition of L-alanine/Na+ exchange by measuring reduction in SCN anion inward current in presence of NaCl and NaSCN by whole cell patch-clamp method; conditions: read-out: Ki(app)
T2 sequence (Q9Z1J7 whole entry): T1 sequence (whole entry)

Row | SMILES | Imax [1] [%] | inhibition [2] | Ki (Amino acid transporter) [µM]
1 | O=C(O)[C@@H]1C[C@@H](Cc2ccc(Cl)cc2Cl)CN1 | 56 | Active | 30
2 | O=C(O)C1C[C@@H](Cc2ccc(F)c(F)c2)CN1 (single isomer, unassigned) | 51 | Active | 73
3 | O=C(O)C1C[C@@H](Cc2ccc(F)cc2)CN1 (single isomer, unassigned) | 57 | Active | 190
4 | O=C(O)C1C[C@@H](Cc2cccc(F)c2)CN1 (single isomer, unassigned) | 67 | Active | 177
5 | O=C(O)C1C[C@@H](Cc2ccccc2)CN1 (single isomer, unassigned) | 52 |  | 2000
6 | O=C(O)[C@@H]1C[C@@H](Cc2ccc(-c3ccccc3)cc2)CN1 | 57 | Active | 3

The next lines start with the values.

Row | Imax [1] [%] | inhibition [2] | Ki (Amino acid transporter) [µM] | SMILES
7 | 55 | Active |  | O=C(O)C1C[C@@H](Cc2ccccc2Br)CN1 (single isomer, unassigned)
8 | 43 | Active |  | O=C(O)C1C[C@@H](Cc2cccc(C(F)(F)F)c2)CN1 (single isomer, unassigned)
9 | 49 | Active | 220 | O=C(O)C1C[C@@H](Cc2ccccc2C(F)(F)F)CN1 (single isomer, unassigned)
10 | 47 | Active |  | O=C(O)C1C[C@@H](Cc2ccc(C(F)(F)F)cc2)CN1 (single isomer, unassigned)
11 | 59 | Active | 38 | Cc1ccccc1C[C@H]1CNC(C(=O)O)C1 (single isomer, unassigned)
12 | 61 | Active |  | O=C(O)C1C[C@@H](Cc2ccccc2[N+](=O)[O-])CN1 (single isomer, unassigned)
13 | 46 | Active | 195 | O=C(O)C1C[C@@H](Cc2ccccc2Cl)CN1 (single isomer, unassigned)
14 | 61 | Active | 83 to 87 | O=C(O)C1C[C@@H](Cc2ccccc2F)CN1 (single isomer, unassigned)
